# Test: Volume of distribution in Wistar Hannover rat at 1 mg/kg, iv administered as bolus dose via jugular vein cannula measured up to 24 hrs post dose by HPLC-MS/MS analysis
# Type: ADME, organism-based
# Settings: in vivo
# Summary of the method: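 Rats (n = 2) given 1 mg/kg IV bolus via jugular vein cannula, solution in 3% DMA/10% Solutol HS15/10% Miglyol/77% of 20% SBECD in water, 1 mL/kg. Carotid cannula blood pre-dose and 0.083–24 h; plasma by HPLC-MS/MS; non-compartmental analysis.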
smiles,measurement,value
O=C(O[C@H](CO)C(F)(F)F)N1C[C@@H]2[C@H](C1)[C@H]2c1ccn(-c2ccc(F)cc2)n1,Vd,3.1 L/kg
